These results are taken from ChEMBL document CHEMBL4229344 (Eur J Med Chem, 2018).

Active and inactive are the calls of the source. No cut-off for these calls is given here.

Assay [1] addresses Serine/threonine-protein kinase PAK 6 (Homo sapiens) (UniProt Q9NQU5). Briefly: Binding affinity to wild-type human partial length PAK6 (N298 to C681 residues) expressed in bacterial expression system assessed as residual binding level at 1 uM by Kinomescan method relative to control.
In assay [2] the target is Fibroblast growth factor receptor 3 (Homo sapiens) (UniProt P22607). Briefly: Binding affinity to wild-type human partial length FGFR3 (R442 to S771 residues) expressed in bacterial expression system assessed as residual binding level at 1 uM by Kinomescan method relative to control.
Assay [3] concerns the target Serine/threonine-protein kinase PLK3 (Homo sapiens) (UniProt Q9H4B4). Briefly: Binding affinity to wild-type human partial length PLK3 (A42 to L334 residues) expressed in mammalian expression system assessed as residual binding level at 1 uM by Kinomescan method relative to control. Summed up:
(§1)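 KINOMEscan competition binding against a panel of 468 purified kinases/mutants, compound tested at 1 μM; readout is relative binding activity versus control.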

In assay [4] the target is Myosin light chain kinase, smooth muscle (Homo sapiens) (UniProt Q15746). In words: Binding affinity to wild-type human full length MYLK (M854 to E1845 residues) expressed in mammalian expression system assessed as residual binding level at 1 uM by Kinomescan method relative to control. Summed up:
(§2)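 Single-concentration KINOMEscan (DiscoverX) binding screen at 1 μM against a panel of 468 purified kinases and mutants. The read-out is binding relative to control.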

Assay [5] deals with Macrophage colony-stimulating factor 1 receptor (Homo sapiens) (UniProt P07333). Briefly: Binding affinity to wild-type human partial length autoinhibited CSF1R (Y538 to S939 residues) expressed in mammalian expression system assessed as residual binding level at 1 uM by Kinomescan method relative to control.
In another assay the test system is NCI-H1703. In words: Induction of apoptosis in human NCI-H1703 cells assessed as cleaved PARP expression level at 0.3 to 10 uM after 72 hrs by Western blot analysis. Format: functional, cell-based. Summed up: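 Cells exposed to compound or DMSO for the stated periods, then lysed and immunoblotted for PARP and caspase-3 cleavage, with β-actin as loading control. NCI-H1703 stimulation used PDGF AA at 100 ng/mL.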
On the technique in general: In western blotting, separated proteins are transferred to a membrane and probed.

Assay [6] deals with Calcium/calmodulin-dependent protein kinase type II subunit delta (Homo sapiens) (UniProt Q13557). In words: Binding affinity to wild-type human partial length CAMK2D (M1 to E329 residues) expressed in bacterial expression system assessed as residual binding level at 1 uM by Kinomescan method relative to control.
For assay [7], the target named is Tyrosine-protein kinase Fer (Homo sapiens) (UniProt P16591). Briefly: Binding affinity to wild-type human partial length FER (S542 to T822 residues) expressed in bacterial expression system assessed as residual binding level at 1 uM by Kinomescan method relative to control.
The target in assay [8] is Serine/threonine-protein kinase Nek7 (Homo sapiens) (UniProt Q8TDX7). In words: Binding affinity to wild-type human full length NEK7 (M1 to S302 residues) expressed in bacterial expression system assessed as residual binding level at 1 uM by Kinomescan method relative to control. A digest of the protocol: as §2
The target of assay [9] is Platelet-derived growth factor receptor alpha (Homo sapiens, UniProt P16234).
Assay [10] deals with Dual specificity tyrosine-phosphorylation-regulated kinase 2 (Homo sapiens) (UniProt Q92630). Briefly: Binding affinity to wild-type human full length DYRK2 (M1 to S528 residues) expressed in mammalian expression system assessed as residual binding level at 1 uM by Kinomescan method relative to control. A digest of the protocol:
(§3)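 Single-concentration (1 μM) competition-binding screen run by KINOMEscan against a panel of 468 purified kinases and mutants. The read-out is the relative binding activity of the test compound to each kinase.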

Assay [11] has as its target Serine/threonine-protein kinase 17A (Homo sapiens) (UniProt Q9UEE5). Briefly: Binding affinity to wild-type human partial length DRAK1 (R32 to E363 residues) expressed in bacterial expression system assessed as residual binding level at 1 uM by Kinomescan method relative to control.
For assay [12], the target named is Casein kinase I isoform delta (Homo sapiens) (UniProt P48730). In words: Binding affinity to wild-type human full length CSNK1D (M1 to K409 residues) expressed in bacterial expression system assessed as residual binding level at 1 uM by Kinomescan method relative to control. Summed up: as §3
Assay [13] deals with Mitogen-activated protein kinase kinase kinase 3 (Homo sapiens) (UniProt Q99759). Briefly: Binding affinity to wild-type human partial length MAP3K3 (E320 to Y626 residues) expressed in mammalian expression system assessed as residual binding level at 1 uM by Kinomescan method relative to control.
Assay [14] deals with Serine/threonine-protein kinase PAK 5 (Homo sapiens) (UniProt Q9P286). Briefly: Binding affinity to wild-type human partial length PAK7 (Y400 to H719 residues) expressed in bacterial expression system assessed as residual binding level at 1 uM by Kinomescan method relative to control. Summed up:
as §1

The target in assay [15] is Receptor-interacting serine/threonine-protein kinase 4 (Homo sapiens) (UniProt P57078). Briefly: Binding affinity to wild-type human partial length RIPK4 (M1 to V303 residues) expressed in mammalian expression system assessed as residual binding level at 1 uM by Kinomescan method relative to control.
The target of assay [16] is Mitogen-activated protein kinase 13 (Homo sapiens) (UniProt O15264). In words: Binding affinity to wild-type human full length p38-delta (M1 to L365 residues) expressed in bacterial expression system assessed as residual binding level at 1 uM by Kinomescan method relative to control. Summed up:
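KINOMEscan competition binding against 468 purified kinases/mutants, test compound at 1 µM; residual binding relative to control.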

Assay [17] has as its target Inhibitor of nuclear factor kappa-B kinase subunit beta (Homo sapiens) (UniProt O14920). Briefly: Binding affinity to wild-type human full length IKK-beta (M1 to S756 residues) expressed in mammalian expression system assessed as residual binding level at 1 uM by Kinomescan method relative to control. Summed up: as §3
In assay [18] the target is Serine/threonine-protein kinase 10 (Homo sapiens) (UniProt O94804). Briefly: Binding affinity to wild-type human partial length LOK (E16 to V314 residues) expressed in bacterial expression system assessed as residual binding level at 1 uM by Kinomescan method relative to control. A digest of the protocol:
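Kinome-wide competition binding screen against a panel of 468 purified kinases/mutants, with the test compound at a single concentration of 1 μM. Read-out is the relative binding activity of each kinase in the presence of compound.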

In assay [19] the target is Tyrosine-protein kinase receptor TYRO3 (Homo sapiens) (UniProt Q06418). Briefly: Binding affinity to wild-type human partial length TYRO3 (S497 to T814 residues) expressed in bacterial expression system assessed as residual binding level at 1 uM by Kinomescan method relative to control.
Assay [20] concerns the target Rhodopsin kinase GRK1 (Homo sapiens) (UniProt Q15835). Briefly: Binding affinity to wild-type human full length GRK1 (M1 to S563 residues) expressed in mammalian expression system assessed as residual binding level at 1 uM by Kinomescan method relative to control. A digest of the protocol:
as §3

Assay [21] addresses Serine/threonine-protein kinase 35 (Homo sapiens) (UniProt Q8TDR2). Briefly: Binding affinity to wild-type human partial length STK35 (G182 to A534 residues) expressed in bacterial expression system assessed as residual binding level at 1 uM by Kinomescan method relative to control.

Sequence of Serine/threonine-protein kinase PAK 6 (Homo sapiens) (Q9NQU5 whole entry, looked up, the tested form may be a part): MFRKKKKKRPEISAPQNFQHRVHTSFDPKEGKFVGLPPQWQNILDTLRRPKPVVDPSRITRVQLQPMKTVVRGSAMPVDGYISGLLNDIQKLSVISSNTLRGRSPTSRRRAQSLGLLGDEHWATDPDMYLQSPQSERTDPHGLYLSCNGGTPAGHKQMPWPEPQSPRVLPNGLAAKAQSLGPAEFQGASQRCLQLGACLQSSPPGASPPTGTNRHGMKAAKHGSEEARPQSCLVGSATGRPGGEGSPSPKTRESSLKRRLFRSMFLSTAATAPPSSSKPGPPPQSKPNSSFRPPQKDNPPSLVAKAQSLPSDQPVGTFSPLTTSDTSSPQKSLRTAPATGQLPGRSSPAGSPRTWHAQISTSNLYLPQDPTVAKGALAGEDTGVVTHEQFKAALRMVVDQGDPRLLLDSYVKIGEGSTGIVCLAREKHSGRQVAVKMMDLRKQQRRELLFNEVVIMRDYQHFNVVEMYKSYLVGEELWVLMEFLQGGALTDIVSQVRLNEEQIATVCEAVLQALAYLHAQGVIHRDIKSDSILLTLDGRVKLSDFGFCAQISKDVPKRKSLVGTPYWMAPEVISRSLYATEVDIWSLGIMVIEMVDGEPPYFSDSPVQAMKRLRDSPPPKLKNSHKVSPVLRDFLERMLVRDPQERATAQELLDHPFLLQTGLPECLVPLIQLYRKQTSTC
Sequence of Serine/threonine-protein kinase Nek7 (Homo sapiens) (Q8TDX7 whole entry, looked up, the tested form may be a part): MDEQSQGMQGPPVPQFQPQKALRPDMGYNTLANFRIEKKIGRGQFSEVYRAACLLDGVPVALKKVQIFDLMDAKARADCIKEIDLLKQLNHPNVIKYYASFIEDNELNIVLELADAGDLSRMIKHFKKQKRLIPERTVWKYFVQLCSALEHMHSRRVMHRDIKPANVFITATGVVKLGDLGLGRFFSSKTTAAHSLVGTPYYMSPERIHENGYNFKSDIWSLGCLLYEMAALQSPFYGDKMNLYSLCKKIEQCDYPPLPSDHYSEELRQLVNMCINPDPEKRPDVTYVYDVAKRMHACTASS
Sequence of Calcium/calmodulin-dependent protein kinase type II subunit delta (Homo sapiens) (Q13557 whole entry, the tested form may be a part): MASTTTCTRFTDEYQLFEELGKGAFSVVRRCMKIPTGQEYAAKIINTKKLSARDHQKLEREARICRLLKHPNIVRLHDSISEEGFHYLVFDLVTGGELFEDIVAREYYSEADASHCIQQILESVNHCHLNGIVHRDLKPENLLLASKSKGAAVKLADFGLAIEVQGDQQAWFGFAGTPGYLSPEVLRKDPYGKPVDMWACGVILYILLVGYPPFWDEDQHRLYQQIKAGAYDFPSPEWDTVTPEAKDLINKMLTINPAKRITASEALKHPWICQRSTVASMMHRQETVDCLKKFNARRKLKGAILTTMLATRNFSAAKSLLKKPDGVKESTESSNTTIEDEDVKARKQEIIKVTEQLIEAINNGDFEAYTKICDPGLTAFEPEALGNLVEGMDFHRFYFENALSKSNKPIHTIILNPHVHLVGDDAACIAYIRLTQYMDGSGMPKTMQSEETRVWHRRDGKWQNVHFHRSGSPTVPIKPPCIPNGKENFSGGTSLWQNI
Sequence of Inhibitor of nuclear factor kappa-B kinase subunit beta (Homo sapiens) (O14920 whole entry, the tested form may be a part): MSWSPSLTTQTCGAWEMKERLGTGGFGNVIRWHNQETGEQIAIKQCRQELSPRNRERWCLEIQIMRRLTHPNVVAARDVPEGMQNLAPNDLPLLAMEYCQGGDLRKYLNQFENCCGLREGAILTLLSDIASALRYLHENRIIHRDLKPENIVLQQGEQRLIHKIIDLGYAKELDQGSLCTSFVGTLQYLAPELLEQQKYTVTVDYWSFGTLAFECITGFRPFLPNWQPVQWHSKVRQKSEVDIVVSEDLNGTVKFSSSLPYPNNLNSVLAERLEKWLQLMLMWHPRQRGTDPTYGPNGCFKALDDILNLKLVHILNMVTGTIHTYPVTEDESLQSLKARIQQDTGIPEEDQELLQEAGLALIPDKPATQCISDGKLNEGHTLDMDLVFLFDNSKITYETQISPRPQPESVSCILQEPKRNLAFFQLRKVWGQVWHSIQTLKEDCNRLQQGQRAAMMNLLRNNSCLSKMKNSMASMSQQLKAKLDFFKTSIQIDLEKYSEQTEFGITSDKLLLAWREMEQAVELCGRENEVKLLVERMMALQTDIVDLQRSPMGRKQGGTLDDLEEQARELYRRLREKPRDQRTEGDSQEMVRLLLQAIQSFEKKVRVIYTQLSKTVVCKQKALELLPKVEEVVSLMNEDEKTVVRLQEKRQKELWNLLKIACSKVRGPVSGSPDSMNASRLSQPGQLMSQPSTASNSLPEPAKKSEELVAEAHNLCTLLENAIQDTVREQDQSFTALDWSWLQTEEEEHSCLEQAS
Sequence of Serine/threonine-protein kinase PAK 5 (Homo sapiens) (Q9P286 whole entry, looked up, the tested form may be a part): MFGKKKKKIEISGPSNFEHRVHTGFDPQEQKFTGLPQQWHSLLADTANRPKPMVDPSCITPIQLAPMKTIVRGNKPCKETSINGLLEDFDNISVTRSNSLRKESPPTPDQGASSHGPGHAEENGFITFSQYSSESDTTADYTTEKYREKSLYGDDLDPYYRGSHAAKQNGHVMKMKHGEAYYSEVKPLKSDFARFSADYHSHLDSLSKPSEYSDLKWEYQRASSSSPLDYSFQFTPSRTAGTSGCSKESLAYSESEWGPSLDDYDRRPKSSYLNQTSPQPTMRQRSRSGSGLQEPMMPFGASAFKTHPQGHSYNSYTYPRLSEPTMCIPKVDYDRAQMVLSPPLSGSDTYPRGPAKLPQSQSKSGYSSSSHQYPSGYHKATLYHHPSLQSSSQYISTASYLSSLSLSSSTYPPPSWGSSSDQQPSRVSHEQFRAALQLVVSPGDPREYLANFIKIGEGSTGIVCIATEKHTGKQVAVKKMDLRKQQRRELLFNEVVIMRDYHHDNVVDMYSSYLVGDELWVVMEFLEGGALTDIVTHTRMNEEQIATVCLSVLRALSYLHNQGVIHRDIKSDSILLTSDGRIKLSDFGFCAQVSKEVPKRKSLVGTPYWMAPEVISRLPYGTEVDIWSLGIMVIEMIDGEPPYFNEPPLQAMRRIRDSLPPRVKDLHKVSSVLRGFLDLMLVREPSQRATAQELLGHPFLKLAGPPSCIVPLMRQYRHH
Sequence of Fibroblast growth factor receptor 3 (Homo sapiens) (P22607 23-806 limits assumed): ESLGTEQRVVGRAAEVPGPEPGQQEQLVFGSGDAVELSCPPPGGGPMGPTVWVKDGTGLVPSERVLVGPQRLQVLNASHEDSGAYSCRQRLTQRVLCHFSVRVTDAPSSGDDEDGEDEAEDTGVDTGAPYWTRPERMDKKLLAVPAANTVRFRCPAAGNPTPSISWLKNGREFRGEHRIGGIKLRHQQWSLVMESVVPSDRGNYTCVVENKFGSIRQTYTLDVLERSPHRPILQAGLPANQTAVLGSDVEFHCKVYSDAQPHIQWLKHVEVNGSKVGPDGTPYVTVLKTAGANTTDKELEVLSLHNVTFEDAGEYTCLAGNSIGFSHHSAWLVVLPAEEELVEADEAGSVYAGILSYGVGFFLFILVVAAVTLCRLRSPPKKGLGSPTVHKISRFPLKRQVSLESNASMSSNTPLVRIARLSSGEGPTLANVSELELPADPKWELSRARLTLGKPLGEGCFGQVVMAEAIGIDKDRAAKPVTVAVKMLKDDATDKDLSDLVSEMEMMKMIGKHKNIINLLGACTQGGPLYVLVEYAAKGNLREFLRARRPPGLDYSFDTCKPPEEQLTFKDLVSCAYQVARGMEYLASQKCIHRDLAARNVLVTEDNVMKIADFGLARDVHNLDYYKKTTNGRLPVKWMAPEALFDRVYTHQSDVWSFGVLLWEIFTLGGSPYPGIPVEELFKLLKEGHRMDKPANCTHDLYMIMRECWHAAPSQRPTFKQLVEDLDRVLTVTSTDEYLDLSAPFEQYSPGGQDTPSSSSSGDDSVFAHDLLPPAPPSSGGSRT
Sequence of Serine/threonine-protein kinase 17A (Homo sapiens) (Q9UEE5 whole entry, the tested form may be a part, canonical isoform): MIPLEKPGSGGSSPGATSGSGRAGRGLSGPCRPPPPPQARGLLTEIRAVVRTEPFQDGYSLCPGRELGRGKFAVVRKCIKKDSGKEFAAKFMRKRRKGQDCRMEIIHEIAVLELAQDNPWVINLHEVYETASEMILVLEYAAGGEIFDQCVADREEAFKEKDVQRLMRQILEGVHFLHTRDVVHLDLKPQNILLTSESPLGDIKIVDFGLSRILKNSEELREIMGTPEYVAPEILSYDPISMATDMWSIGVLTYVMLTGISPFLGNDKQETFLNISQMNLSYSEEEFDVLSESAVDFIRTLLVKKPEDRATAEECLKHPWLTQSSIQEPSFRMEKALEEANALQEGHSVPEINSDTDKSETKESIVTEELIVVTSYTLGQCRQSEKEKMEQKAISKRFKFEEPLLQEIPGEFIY
Sequence of Mitogen-activated protein kinase kinase kinase 3 (Homo sapiens) (Q99759 whole entry, the tested form may be a part): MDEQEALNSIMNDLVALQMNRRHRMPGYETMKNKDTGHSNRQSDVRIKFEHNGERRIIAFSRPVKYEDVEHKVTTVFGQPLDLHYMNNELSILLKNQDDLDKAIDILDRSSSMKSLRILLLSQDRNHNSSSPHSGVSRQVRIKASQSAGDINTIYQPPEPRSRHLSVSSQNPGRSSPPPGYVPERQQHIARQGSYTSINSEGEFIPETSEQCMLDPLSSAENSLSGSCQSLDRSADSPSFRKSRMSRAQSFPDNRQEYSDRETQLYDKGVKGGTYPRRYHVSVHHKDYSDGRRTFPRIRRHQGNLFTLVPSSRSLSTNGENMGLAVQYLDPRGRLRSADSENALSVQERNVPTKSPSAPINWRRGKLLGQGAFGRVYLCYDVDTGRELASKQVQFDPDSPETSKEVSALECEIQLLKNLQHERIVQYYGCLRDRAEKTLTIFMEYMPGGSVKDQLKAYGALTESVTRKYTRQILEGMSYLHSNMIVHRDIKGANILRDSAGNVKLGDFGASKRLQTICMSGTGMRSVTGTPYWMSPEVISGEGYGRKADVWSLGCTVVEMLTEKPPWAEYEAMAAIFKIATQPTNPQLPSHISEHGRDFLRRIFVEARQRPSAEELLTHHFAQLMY

Broadly, the GI50 is the concentration that inhibits growth by half. Low values mean more potent growth inhibition, high ones less potent growth inhibition. `Cc1ccc(NC(=O)c2ccc(CN(CCN(C)C)C(=O)c3cccnc3)cc2)cc1Nc1nccc(-c2cccnc2)n1`: the Activity stood at 90% in assay [1]; 100% in assay [2]; 79% in assay [3]; 100% in assay [4]; 100% in [5]; 100% in assay [6]. The Activity in assay [7] came to 100%; in [8], 96%; in assay [10], 100%; in [11], 77%; in assay [12] it was 95%; in assay [13], 86%. The Activity in assay [14] was determined as 92%; in [15], 97%; in assay [16], 79%; in assay [17], 96%; in assay [18], 28%; in assay [19] it was 85%. Further, the Activity in assay [20] is 96%; in assay [21], 100%. Moreover, the result in the assay with NCI-H1703 was inactive. The same compound came in with a GI50 in [9] of 34 nM.
